# Results taken from ChEMBL document CHEMBL1828575, “Design, synthesis and antiproliferative activities of biarylolefins based on polyhydroxylated and carbohydrate scaffolds” (Eur J Med Chem, 2011).
# Active and inactive are the calls of the source. No cut-off for these calls is given here.
# Legend:
# HCT-15 [1] = assay: Cytotoxicity against human HCT15 cells at 10^-5 M after 72 hrs by MTS assay; type: functional; details: HCT-15, 72 h, read-out: GI
# Method in brief: (§1)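 Cells grown in RPMI with 10% fetal calf serum, penicillin, streptomycin and fungizone under 5% CO₂. Plated in 96-well plates and dosed 24 h later with compound in DMSO (1% final DMSO; controls got DMSO alone). After 72 h, MTS was added for 3 h at 37 °C and A490 read. Inhibition = (1 − OD treated/OD control) × 100, in triplicate.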
# OVCAR-8 [2] = assay: Cytotoxicity against human OVCAR8 cells at 10^-5 M after 72 hrs by MTS assay; type: functional; details: OVCAR-8, 72 h, read-out: GI
# Method in brief: (§2)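 Preliminary screen at 10^-5 and 10^-6 M. Cells were grown in RPMI with 10% fetal calf serum plus penicillin, streptomycin and fungizone under 5% CO₂, plated in 96-well plates, and dosed 24 h later from DMSO stocks (1% DMSO final, same in controls). After 72 h, MTS was added for 3 h at 37 °C and absorbance read at 490 nm. Inhibition was calculated as (1 − OD treated/OD control) × 100, in triplicate.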
# MCF7 [3] = assay: Cytotoxicity against human MCF7 cells at 10^-5 M after 72 hrs by MTS assay; type: functional; details: MCF7, 72 h, read-out: GI
# HCT-116 [4] = assay: Cytotoxicity against human HCT116 cells at 10^-5 M after 72 hrs by MTS assay; type: functional; details: HCT-116, 72 h, read-out: GI; method in brief: as §1
# A549 [5] = assay: Cytotoxicity against human A549 cells at 10^-5 M after 72 hrs by MTS assay; type: functional; details: A549, 72 h, read-out: GI; method in brief: as §1
# HCT-116 [6] = assay: Cytotoxicity against human HCT116 cells at 10^-6 M after 72 hrs by MTS assay; type: functional; details: HCT-116, 72 h, read-out: GI; method in brief: as §1
# [7] = Cytotoxicity against human MDA231 cells at 10^-5 M after 72 hrs by MTS assay; type: functional; details: MDA-MB-231, 72 h, read-out: GI; method in brief: as §2
# [8] = Cytotoxicity against human HL60R cells at 10^-5 M after 72 hrs by MTS assay; type: functional, HL-60; details: read-out: GI; method in brief: as §1
# HCT-15 [9] = assay: Antiproliferative activity against human HCT15 cells after 72 hrs by MTS assay; type: functional, cell-based; details: HCT-15, 72 h
# Method in brief: (§3)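 Cell lines grown in RPMI with 10% fetal calf serum plus penicillin, streptomycin and fungizone under 5% CO2. Compounds in DMSO (1% final; controls got DMSO alone) were added 24 h after plating. After 72 h exposure, MTS was added for 3 h at 37 °C and A490 read. Inhibition = (1 − OD treated/OD control)×100, in triplicate. IC50s came from separate duplicate dose-response experiments.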
# OVCAR-8 [10] = assay: Cytotoxicity against human OVCAR8 cells at 10^-6 M after 72 hrs by MTS assay; type: functional; details: OVCAR-8, 72 h, read-out: GI; method in brief: as §2
# OVCAR-8 [11] = assay: Antiproliferative activity against human OVCAR8 cells after 72 hrs by MTS assay; type: functional, cell-based; details: OVCAR-8, 72 h; method in brief: as §3
# PC-3 [12] = assay: Antiproliferative activity against human PC3 cells after 72 hrs by MTS assay; type: functional, cell-based; details: PC-3, 72 h; method in brief: as §3
# SK-OV-3 [13] = assay: Antiproliferative activity against human SKOV3 cells after 72 hrs by MTS assay; type: functional, cell-based; details: SK-OV-3, 72 h; method in brief: as §3
# [14] = Cytotoxicity against human HL60R cells at 10^-6 M after 72 hrs by MTS assay; type: functional; details: read-out: GI; method in brief: as §1
# HT-29 [15] = assay: Cytotoxicity against human HT-29 cells at 10^-6 M after 72 hrs by MTS assay; type: functional; details: HT-29, 72 h, read-out: GI; method in brief: as §1
# MIA PaCa-2 [16] = assay: Cytotoxicity against human MIAPaCa2 cells at 10^-6 M after 72 hrs by MTS assay; type: functional; details: MIA PaCa-2, 72 h, read-out: GI
# K562 [17] = assay: Cytotoxicity against human K562 cells at 10^-6 M after 72 hrs by MTS assay; type: functional; details: K562, 72 h, read-out: GI; method in brief: as §1
# SF-268 [18] = assay: Antiproliferative activity against human SF268 cells after 72 hrs by MTS assay; type: functional, cell-based; details: SF-268, 72 h; method in brief: as §3
# A549 [19] = assay: Cytotoxicity against human A549 cells at 10^-6 M after 72 hrs by MTS assay; type: functional; details: A549, 72 h, read-out: GI; method in brief: as §1
# HT-29 [20] = assay: Cytotoxicity against human HT-29 cells at 10^-5 M after 72 hrs by MTS assay; type: functional; details: HT-29, 72 h, read-out: GI; method in brief: as §1
# [21] = Cytotoxicity against human MDA231 cells at 10^-6 M after 72 hrs by MTS assay; type: functional; details: MDA-MB-231, 72 h, read-out: GI; method in brief: as §2
# HCT-15 [22] = assay: Cytotoxicity against human HCT15 cells at 10^-6 M after 72 hrs by MTS assay; type: functional; details: HCT-15, 72 h, read-out: GI; method in brief: as §1
# [23] = Antiproliferative activity against human HL60R cells after 72 hrs by MTS assay; type: functional, cell-based
# [24] = Antiproliferative activity against human MDA231 cells after 72 hrs by MTS assay; type: functional, cell-based; details: MDA-MB-231, 72 h; method in brief: as §3
# K562 [25] = assay: Antiproliferative activity against human K562 cells after 72 hrs by MTS assay; type: functional, cell-based; details: K562, 72 h; method in brief: as §3
# SK-OV-3 [26] = assay: Cytotoxicity against human SKOV3 cells at 10^-6 M after 72 hrs by MTS assay; type: functional; details: SK-OV-3, 72 h, read-out: GI; method in brief: as §2
# MIA PaCa-2 [27] = assay: Cytotoxicity against human MIAPaCa2 cells at 10^-5 M after 72 hrs by MTS assay; type: functional; details: MIA PaCa-2, 72 h, read-out: GI
# HL-60 [28] = assay: Cytotoxicity against human HL60 cells at 10^-5 M after 72 hrs by MTS assay; type: functional; details: HL-60, 72 h, read-out: GI; method in brief: as §1
# SF-268 [29] = assay: Cytotoxicity against human SF268 cells at 10^-6 M after 72 hrs by MTS assay; type: functional; details: SF-268, 72 h, read-out: GI; method in brief: as §2
# K562 [30] = assay: Cytotoxicity against human K562 cells at 10^-5 M after 72 hrs by MTS assay; type: functional; details: K562, 72 h, read-out: GI; method in brief: as §1
# HL-60 [31] = assay: Antiproliferative activity against human HL60 cells after 72 hrs by MTS assay; type: functional, cell-based; details: HL-60, 72 h; method in brief: as §3
# MCF7 [32] = assay: Cytotoxicity against human MCF7 cells at 10^-6 M after 72 hrs by MTS assay; type: functional; details: MCF7, 72 h, read-out: GI
# HL-60 [33] = assay: Cytotoxicity against human HL60 cells at 10^-6 M after 72 hrs by MTS assay; type: functional; details: HL-60, 72 h, read-out: GI; method in brief: as §1
# SK-OV-3 [34] = assay: Cytotoxicity against human SKOV3 cells at 10^-5 M after 72 hrs by MTS assay; type: functional; details: SK-OV-3, 72 h, read-out: GI; method in brief: as §2
# PC-3 [35] = assay: Cytotoxicity against human PC3 cells at 10^-5 M after 72 hrs by MTS assay; type: functional; details: PC-3, 72 h, read-out: GI; method in brief: as §2
# SF-268 [36] = assay: Cytotoxicity against human SF268 cells at 10^-5 M after 72 hrs by MTS assay; type: functional; details: SF-268, 72 h, read-out: GI; method in brief: as §2
# PC-3 [37] = assay: Cytotoxicity against human PC3 cells at 10^-6 M after 72 hrs by MTS assay; type: functional; details: PC-3, 72 h, read-out: GI; method in brief: as §2
# Ovis aries = species on record: Ovis aries; assay: Inhibition of sheep brain tubulin polymerization at 10 uM
# Method in brief: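 Microtubule protein from sheep brain, purified by two assembly/disassembly cycles (37 °C/0 °C), in 100 mM MES pH 6.6, 1 mM EGTA, 0.5 mM MgCl₂. Compounds in DMSO were tested at a single concentration, with incubation at 37 °C for 10 min and then 0 °C for 5 min before measuring assembly rate, following a modified Guénard protocol.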
SMILES,inhibition of growth at 10 µM (HCT-15 [1]) [%],inhibition of growth at 10 µM (OVCAR-8 [2]) [%],inhibition of growth at 10 µM (MCF7 [3]) [%],inhibition of growth at 10 µM (HCT-116 [4]) [%],inhibition of growth at 10 µM (A549 [5]) [%],inhibition of growth at 1 µM (HCT-116 [6]) [%],inhibition of growth at 10 µM [7] [%],inhibition of growth at 10 µM [8] [%],inhibition of growth at 1 µM (OVCAR-8 [10]) [%],inhibition of growth at 1 µM [14] [%],inhibition of growth at 1 µM (HT-29 [15]) [%],inhibition of growth at 1 µM (MIA PaCa-2 [16]) [%],inhibition of growth at 1 µM (K562 [17]) [%],inhibition of growth at 1 µM (A549 [19]) [%],inhibition of growth at 10 µM (HT-29 [20]) [%],inhibition of growth at 1 µM [21] [%],inhibition of growth at 1 µM (HCT-15 [22]) [%],inhibition of growth at 1 µM (SK-OV-3 [26]) [%],inhibition of growth at 10 µM (MIA PaCa-2 [27]) [%],inhibition of growth at 10 µM (HL-60 [28]) [%],also measured
COc1ccc(/C(=C2\O[C@@H]([C@H](O)CO)[C@H]3OC(C)(C)O[C@@H]23)c2cc(OC)c(OC)c(OC)c2)cc1O,82,95,43,58,58,1,69,95,1,12,6,5,15,0,8,0,11,6,58,79,IC50 (HCT-15 [9]): 630 nM; IC50 (OVCAR-8 [11]): 2970 nM; IC50 (PC-3 [12]): 690 nM; IC50 (SK-OV-3 [13]): 6.51 µM; IC50 (SF-268 [18]): 1100 nM; IC50 [23]: 1490 nM; IC50 [24]: 610 nM; IC50 (K562 [25]): 450 nM; inhibition of growth at 1 µM (SF-268 [29]): 16%; inhibition of growth at 10 µM (K562 [30]): 90%; IC50 (HL-60 [31]): 820 nM; inhibition of growth at 1 µM (MCF7 [32]): 0%; inhibition of growth at 1 µM (HL-60 [33]): 10%; inhibition of growth at 10 µM (SK-OV-3 [34]): 81%; inhibition of growth at 10 µM (PC-3 [35]): 77%; inhibition of growth at 10 µM (SF-268 [36]): 73%; inhibition of growth at 1 µM (PC-3 [37]): 0%
COc1cc(C(=C(CO)CO)c2cc(OC)c(OC)c(OC)c2)cc(OC)c1OC,22,0,31,0,13,6,42,0,0,17,0,0,4,0,0,0,8,13,0,40,tubulin polymerization inhibition call (active/not active) (Ovis aries): inactive; inhibition of growth at 1 µM (SF-268 [29]): 13%; inhibition of growth at 10 µM (K562 [30]): 25%; inhibition of growth at 1 µM (MCF7 [32]): 8%; inhibition of growth at 1 µM (HL-60 [33]): 17%; inhibition of growth at 10 µM (SK-OV-3 [34]): 14%; inhibition of growth at 10 µM (PC-3 [35]): 26%; inhibition of growth at 10 µM (SF-268 [36]): 35%; inhibition of growth at 1 µM (PC-3 [37]): 18%
COc1cc(C(=C(COC(C)=O)COC(C)=O)c2cc(OC)c(OC)c(OC)c2)cc(OC)c1OC,48,24,44,17,22,0,69,36,0,11,0,0,12,0,4,0,19,8,10,39,tubulin polymerization inhibition call (active/not active) (Ovis aries): inactive; inhibition of growth at 1 µM (SF-268 [29]): 26%; inhibition of growth at 10 µM (K562 [30]): 29%; inhibition of growth at 1 µM (MCF7 [32]): 5%; inhibition of growth at 1 µM (HL-60 [33]): 15%; inhibition of growth at 10 µM (SK-OV-3 [34]): 23%; inhibition of growth at 10 µM (PC-3 [35]): 44%; inhibition of growth at 10 µM (SF-268 [36]): 53%; inhibition of growth at 1 µM (PC-3 [37]): 7%
COc1cc(C(=C(COC(C)=O)COC(C)=O)c2ccc3c(c2)OCO3)cc(OC)c1OC,22,0,11,0,12,0,17,24,0,9,0,0,5,0,0,0,9,3,0,30,tubulin polymerization inhibition call (active/not active) (Ovis aries): inactive; inhibition of growth at 1 µM (SF-268 [29]): 24%; inhibition of growth at 10 µM (K562 [30]): 26%; inhibition of growth at 1 µM (MCF7 [32]): 0%; inhibition of growth at 1 µM (HL-60 [33]): 17%; inhibition of growth at 10 µM (SK-OV-3 [34]): 7%; inhibition of growth at 10 µM (PC-3 [35]): 13%; inhibition of growth at 10 µM (SF-268 [36]): 20%; inhibition of growth at 1 µM (PC-3 [37]): 3%
